Measurements from ChEMBL document CHEMBL1122917, “Vinblastin-23-oyl amino acid derivatives: chemistry, physicochemical data, toxicity, and antitumor activities against P388 and L1210 leukemias” (J Med Chem, 1985).

Key:
Mus musculus [1] = assay: Percent increase in life span at dose 56 mg/kg/day in 10 mice implanted with P388 leukemia cell line; assay type: functional
Mus musculus [2] = assay: Percent increase in life span of DBA2 mice after inoculation with L1210 leukemia intravenously at a dose of 70 mg/kg per day; assay type: functional; conditions: route intravenous
In short: (§1)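 Female DBA2 mice inoculated iv on day 0 with 10^4 L1210 cells; drugs given iv as sulfate salts in physiological saline, mostly once on day 1. %ILS from all deaths and survivors as (T/C × 100) − 100; survivors scored on days 30 and 60.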

Mus musculus [3] = assay: Number of survivors on 60th day at dose 55 mg/kg/day in 10 mice implanted with P388 leukemia cell line for 1,5,9 scheduled days; 1/10; assay type: functional
Mus musculus [4] = assay: Number of survivors on 60th day at dose 55 mg/kg/day in 10 mice implanted with P388 leukemia cell line; 1/10; assay type: functional
Mus musculus [5] = assay: Number of survivors on 60th day at dose 60 mg/kg/day in 10 mice implanted with P388 leukemia cell line 1,5,9 scheduled days; 3/10; assay type: functional
Mus musculus [6] = assay: Number of survivors of DBA2 mice on 30th day after inoculation with L1210 leukemia cell line intravenously at a dose of 55 mg/kg/day; 0/10; assay type: functional; conditions: route intravenous
Mus musculus [7] = assay: Percent increase in life span at dose 20 mg/kg/day in 10 mice implanted with P388 leukemia cell line; assay type: functional
In short: (§2)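 Female DBA2 mice inoculated iv on day 0 with 10^4 P388 cells; single iv treatment on day 1 with drug as sulfate salt in physiological saline. Survival followed; %ILS from all deaths and survivors as (T/C × 100) − 100, maximal MST 30 days; survivors counted on days 30 and 60. Most experiments confirmed three times.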

Mus musculus [8] = assay: Number of survivors on 30th day at dose 55 mg/kg/day in 10 mice implanted with P388 leukemia cell line for 1st scheduled day; 1/10; assay type: functional
Mus musculus [9] = assay: Number of survivors on 30th day at dose 56 mg/kg/day in 10 mice implanted with P388 leukemia cell line; 4/10; assay type: functional
Mus musculus [10] = assay: Number of survivors of DBA2 mice on 60th day after inoculation with L1210 leukemia cell line intravenously at a dose of 58 mg/kg/day; 0/10; assay type: functional; conditions: route intravenous
Mus musculus [11] = assay: Number of survivors of DBA2 mice on 60th day after inoculation with L1210 leukemia cell line intravenously at a dose of 65 mg/kg/day; 0/10; assay type: functional; conditions: route intravenous
Mus musculus [12] = assay: Percent increase in life span at dose 6 mg/kg/day in 7 mice implanted with P388 leukemia cell line for 1,8,15 schedule days from Exp-1; assay type: functional
Mus musculus [13] = assay: Percent increase in life span of DBA2 mice after inoculation with L1210 leukemia intravenously at a dose of 6 mg/kg per day; assay type: functional; conditions: route intravenous; in short: as §1
Mus musculus [14] = assay: Number of survivors on 60th day at dose 6 mg/kg/day in 7 mice implanted with P388 leukemia cell line for 1,8.15 scheduled days from Exp-1; 0/10; assay type: functional
Mus musculus [15] = assay: Number of survivors of DBA2 mice on 30th day after inoculation with L1210 leukemia cell line intravenously at a dose of 6 mg/kg/day; 0/10; assay type: functional; conditions: route intravenous
Mus musculus [16] = assay: Number of survivors of DBA2 mice on 30th day after inoculation with L1210 leukemia cell line intravenously at a dose of 8 mg/kg/day; 0/10; assay type: functional; conditions: route intravenous
Mus musculus [17] = assay: Percent increase in life span at dose 9 mg/kg/day in 10 mice implanted with P388 leukemia cell line; assay type: functional; in short: as §2
Mus musculus [18] = assay: Number of survivors on 60th day at dose 8 mg/kg/day in 7 mice implanted with P388 leukemia cell line for 1,8.15 scheduled days from Exp-2; 0/10; assay type: functional
Mus musculus [19] = assay: Number of survivors on 60th day at dose 9 mg/kg/day in 10 mice implanted with P388 leukemia cell line; 0/10; assay type: functional; in short: as §2
Mus musculus [20] = assay: Number of survivors on 60th day at dose 4 mg/kg/day in 10 mice implanted with P388 leukemia cell line; 0/9; assay type: functional
Mus musculus [21] = assay: Number of survivors of DBA2 mice on 60th day after inoculation with L1210 leukemia cell line intravenously at a dose of 10 mg/kg/day; 0/10; assay type: functional; conditions: route intravenous
Mus musculus [22] = assay: Number of survivors of DBA2 mice on 60th day after inoculation with L1210 leukemia cell line intraperitoneally at a dose of 2 mg/kg/day; 0/10; assay type: functional; conditions: route intraperitoneal
Mus musculus [23] = assay: Number of survivors of DBA2 mice on 60th day after inoculation with L1210 leukemia cell line intraperitoneally at a dose of 3 mg/kg/day; 0/10; assay type: functional; conditions: route intraperitoneal
Mus musculus [24] = assay: Number of survivors of DBA2 mice on 60th day after inoculation with L1210 leukemia cell line intraperitoneally at a dose of 6 mg/kg/day; 0/10; assay type: functional; conditions: route intraperitoneal
Mus musculus [25] = assay: Number of survivors on 60th day at dose 3 mg/kg/day in 10 mice implanted with P388 leukemia cell line; 0/10; assay type: functional
Mus musculus [26] = assay: Percent increase in life span at dose 11 mg/kg/day in 10 mice implanted with P388 leukemia cell line; assay type: functional; in short: as §2
Mus musculus [27] = assay: Percent increase in life span at dose 4 mg/kg/day in 10 mice implanted with P388 leukemia cell line for 1st scheduled day; assay type: functional
In short: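 Female DBA2 mice inoculated iv on day 0 with 10^5 P388 cells; iv dosing of sulfate salts in physiological saline on day 1 only or on days 1, 8 and 15. %ILS from all deaths and survivors as (T/C × 100) − 100, maximal MST 60 days; survivors scored on day 60.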

Mus musculus [28] = assay: Number of survivors on 60th day at dose 4 mg/kg/day in 10 mice implanted with P388 leukemia cell line for 1st scheduled day; 0/10; assay type: functional
Mus musculus [29] = assay: Number of survivors of DBA2 mice on 30th day after inoculation with L1210 leukemia cell line intraperitoneally at a dose of 3 mg/kg/day; 0/10; assay type: functional; conditions: route intraperitoneal
Mus musculus [30] = assay: Percent increase in life span of BDF1 mice after inoculation with P388 leukemia intraperitoneally at a dose of 3 mg/kg per day; conditions: P388, ip
Mus musculus [31] = assay: Percent increase in life span of BDF1 mice after inoculation with P388 leukemia intraperitoneally at a dose of 6 mg/kg per day; conditions: P388, ip
Mus musculus [32] = assay: Number of survivors on 60th day at dose 2 mg/kg/day in 10 mice implanted with P388 leukemia cell line; 0/10; assay type: functional
Mus musculus [33] = assay: Percent increase in life span of DBA2 mice after inoculation with L1210 leukemia intravenously at a dose of 3.5 mg/kg per day; assay type: functional; conditions: route intravenous
Mus musculus [34] = assay: Number of survivors of DBA2 mice on 60th day after inoculation with L1210 leukemia cell line intravenously at a dose of 2.5 mg/kg/day; 0/10; assay type: functional; conditions: route intravenous
Mus musculus [35] = assay: Number of survivors on 30th day at dose 2 mg/kg/day in 10 mice implanted with P388 leukemia cell line; 0/10; assay type: functional
Mus musculus [36] = assay: Number of survivors on 60th day at dose 2.5 mg/kg/day in 10 mice implanted with P388 leukemia cell line for 1st scheduled day; 0/10; assay type: functional
Mus musculus [37] = assay: Number of survivors on 30th day at dose 6 mg/kg/day in 10 mice implanted with P388 leukemia cell line; 0/10; assay type: functional

Row | SMILES | ILS at 6 mg/kg/day (Mus musculus [13]) [%] | Survivors (Mus musculus [15]) | Survivors (Mus musculus [16]) | ILS at 9 mg/kg/day (Mus musculus [17]) [%] | Survivors (Mus musculus [19]) | Survivors (Mus musculus [22]) | Survivors (Mus musculus [23]) | Survivors (Mus musculus [24]) | Survivors (Mus musculus [25]) | ILS at 4 mg/kg/day (Mus musculus [27]) [%] | Survivors (Mus musculus [28]) | Survivors (Mus musculus [29]) | ILS at 3 mg/kg/day (Mus musculus [30]) [%] | ILS at 6 mg/kg/day (Mus musculus [31]) [%] | Survivors (Mus musculus [32]) | Survivors (Mus musculus [34]) | Survivors (Mus musculus [35]) | other results
1 | CCOC(=O)[C@H](Cc1c[nH]c2ccccc12)NC(=O)[C@@]1(O)[C@H](O)[C@]2(CC)C=CCN3CC[C@@]4(c5cc([C@@]6(C(=O)OC)C[C@H]7C[N@](CCc8c6[nH]c6ccccc86)C[C@](O)(CC)C7)c(OC)cc5N(C)[C@@]14C)[C@@H]32 | – | – | – | – | – | – | – | – | – | – | – | – | – | – | – | – | – | ILS at 56 mg/kg/day (Mus musculus [1]): 113%; ILS at 70 mg/kg/day (Mus musculus [2]): 61.8%; Survivors (Mus musculus [3]): 1; Survivors (Mus musculus [4]): 1; Survivors (Mus musculus [5]): 3; Survivors (Mus musculus [6]): 0; ILS at 20 mg/kg/day (Mus musculus [7]): 43.9%; Survivors (Mus musculus [8]): 1; Survivors (Mus musculus [9]): 4; Survivors (Mus musculus [10]): 0; Survivors (Mus musculus [11]): 0
2 | CCOC(=O)[C@@H](NC(=O)[C@@]1(O)[C@H](O)[C@]2(CC)C=CCN3CC[C@@]4(c5cc([C@@]6(C(=O)OC)C[C@H]7C[N@](CCc8c6[nH]c6ccccc86)C[C@](O)(CC)C7)c(OC)cc5N(C)[C@@]14C)[C@@H]32)[C@@H](C)CC | 41.3 | 0 | 0 | 34 | 0 | – | – | – | – | – | – | – | – | – | – | – | – | ILS at 6 mg/kg/day (Mus musculus [12]): 150%; Survivors (Mus musculus [14]): 0; Survivors (Mus musculus [18]): 0; Survivors (Mus musculus [20]): 0; Survivors (Mus musculus [21]): 0
3 | CC[C@]1(O)C[C@@H]2CN(CCc3c([nH]c4ccccc34)[C@@](C(=O)OC)(c3cc4c(cc3OC)N(C)[C@H]3[C@@](O)(C(=O)OC)[C@H](OC(C)=O)[C@]5(CC)C=CCN6CC[C@]43[C@@H]65)C2)C1 [VINBLASTINE] | 24.7 | 0 | 0 | 49.5 | 0 | 0 | 0 | 0 | 0 | 52 | 0 | 0 | 63 | -61 | – | – | – | ILS at 11 mg/kg/day (Mus musculus [26]): -40%
4 | CC[C@]1(O)C[C@H]2CN(CCc3c([nH]c4ccccc34)[C@@](C(=O)OC)(c3cc4c(cc3OC)N(C=O)[C@H]3[C@@](O)(C(=O)OC)[C@H](OC(C)=O)[C@]5(CC)C=CCN6CC[C@]43[C@@H]65)C2)C1 [VINCRISTINE] | – | – | – | – | – | – | – | – | – | – | – | – | – | – | 0 | 0 | 0 | ILS at 3.5 mg/kg/day (Mus musculus [33]): 14.7%
5 | CC[C@]1(O)C[C@@H]2CN(CCc3c([nH]c4ccccc34)[C@@](C(=O)OC)(c3cc4c(cc3OC)N(C)[C@H]3[C@@](O)(C(N)=O)[C@H](O)[C@]5(CC)C=CCN6CC[C@]43[C@@H]65)C2)C1 [VINDESINE] | – | – | – | – | – | 0 | 0 | 0 | 0 | 43 | 0 | 0 | 89 | -47 | 0 | 0 | 0 | Survivors (Mus musculus [36]): 0; Survivors (Mus musculus [37]): 0
